Assay results published in ChEMBL document CHEMBL1157933, “The anti-cancer, anti-inflammatory and tuberculostatic activities of a series of 6,7-substituted-5,8-quinolinequinones” (Bioorg Med Chem, 2010).
pIC50: −log10 of the molar value.

What was measured:
[1] = Antiproliferative activity against human T cells after 48 hrs by MTT assay; type: cell-based; conditions: T-cell
In short: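 Healthy-donor PBMC (Ficoll-hypaque) activated 2 days with CD2/CD3/CD28-loaded anti-biotin beads, then expanded 2–4 days with 20 U/mL IL-2. Cells plated at 0.2 × 10^6 cells/mL in complete RPMI with varied compound concentrations for 48 h at 37 °C; MTT 2 h, SDS/DMF lysis overnight, absorbance 570 nm. Triplicate, mean reported.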

[2] = Antiinflammatory activity in human neutrophils assessed as inhibition of PMA-induced superoxide production after 20 mins by WST1 assay; type: functional, cell-based; conditions: Neutrophil
HL-60 = assay: Antiproliferative activity against human HL60 cells after 48 hrs by MTT assay; type: functional, cell-based; conditions: HL-60, 48 h

Structure (SMILES) | pIC50 [1] | pIC50 [2] | pIC50 (HL-60)
Cc1ccc(S(=O)(=O)C2=C(S(=O)(=O)c3ccc(C)cc3)C(=O)c3ncccc3C2=O)cc1 | 4.39 | < 3.70 | 4.21
O=C1C(Cl)=C(NCCBr)C(=O)c2ncccc21 | 5.60 | 4.68 | 5.92
O=C1C(NCCCl)=C(Cl)C(=O)c2ncccc21 | 5.64 | 4.43 | 5.79
O=C1C(Cl)=C(NCCCl)C(=O)c2ncccc21 | 5.64 | 4.51 | 5.71
Cc1ccc2c(n1)C(=O)C(Cl)=C(NCCBr)C2=O | 5.65 | 4.47 | 5.89
Cc1ccc2c(n1)C(=O)C(NCCBr)=C(Cl)C2=O | 5.80 | 4.14 | 5.92
CNC1=C(SC)C(=O)c2cccnc2C1=O | 5.12 | < 3.70 | 5.10
CNC1=C(Sc2ccccc2)C(=O)c2ncccc2C1=O | 4.91 | < 3.82 | 5.10
CNC1=C(Sc2ccccc2)C(=O)c2cccnc2C1=O | 5.16 | 4.03 | 5.23
CNC1=C([S+](C)[O-])C(=O)c2ncccc2C1=O (stereo not drawn) | 4.93 | < 3.70 | 4.92
Cc1ccc2c(n1)C(=O)C(Cl)=C(Cl)C2=O | 4.35 | 5.47 | 4.73
O=C1c2cccnc2C(=O)C2SCCNC12 (stereo not drawn) | 5.23 | < 3.70 | 5.37
O=C1C2=C(NCCS2)C(=O)c2ncccc21 | 5.22 | < 3.70 | 5.45
C[S+]([O-])C1=C(N)C(=O)c2cccnc2C1=O (stereo not drawn) | 5.71 | < 3.70 | 5.89
CNC1=C(Cl)C(=O)c2cccnc2C1=O | 5.28 | 4.39 | 5.37
CSC1=C(N)C(=O)c2cccnc2C1=O | 5.08 | < 3.82 | 5.12
CNC1=C(SC)C(=O)c2ncccc2C1=O | 4.71 | < 3.70 | 5.46
CSC1=C(SC)C(=O)c2ncccc2C1=O | 5.77 | 6.96 | 5.91
O=C1C(NCCBr)=C(Cl)C(=O)c2ncccc21 | 5.59 | 4.70 | 5.78
O=C1C(NC(c2ccccc2)c2ccccc2)=C(Cl)C(=O)c2ncccc21 | 5.59 | 4.47 | 5.61
CNC1=C(Cl)C(=O)c2ncccc2C1=O | 5.45 | 4.10 | 5.61
CNC1=C([S+](C)[O-])C(=O)c2cccnc2C1=O (stereo not drawn) | 4.87 | < 3.70 | 4.48
CS(=O)(=O)C1=C(N)C(=O)c2cccnc2C1=O | 4.71 | < 3.70 | 5.34
Cc1ccc(S(=O)(=O)C2=C(Cl)C(=O)c3ncccc3C2=O)cc1 | 4.45 | < 3.70 | 4.42
O=C1C(Sc2ccccc2)=C(Sc2ccccc2)C(=O)c2ncccc21 | 5.11 | 4.61 | 5.43
Oc1c(Sc2ccccc2)c(Sc2ccccc2)c(O)c2ncccc12 | 5.00 | 5.64 | 5.16
